An excerpt weighted towards active compounds, which were near 1.9% of everything screened.
CHRM5 PAM = positive allosteric modulators of human muscarinic M5 receptor; P08912; CHO-K1 hM5, Fluo-8 calcium, ACh EC20 PAM; 0% = ACh EC20, 100% = ACh EC100; activation, % at 3 µM; 360,000 compounds, 0.3% hits; AID 624038;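 active means activation above the run cutoff, the mean activation of all test compounds plus 3 SD, cut at about 18% in these data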
Target sequence (P08912 whole entry, looked up): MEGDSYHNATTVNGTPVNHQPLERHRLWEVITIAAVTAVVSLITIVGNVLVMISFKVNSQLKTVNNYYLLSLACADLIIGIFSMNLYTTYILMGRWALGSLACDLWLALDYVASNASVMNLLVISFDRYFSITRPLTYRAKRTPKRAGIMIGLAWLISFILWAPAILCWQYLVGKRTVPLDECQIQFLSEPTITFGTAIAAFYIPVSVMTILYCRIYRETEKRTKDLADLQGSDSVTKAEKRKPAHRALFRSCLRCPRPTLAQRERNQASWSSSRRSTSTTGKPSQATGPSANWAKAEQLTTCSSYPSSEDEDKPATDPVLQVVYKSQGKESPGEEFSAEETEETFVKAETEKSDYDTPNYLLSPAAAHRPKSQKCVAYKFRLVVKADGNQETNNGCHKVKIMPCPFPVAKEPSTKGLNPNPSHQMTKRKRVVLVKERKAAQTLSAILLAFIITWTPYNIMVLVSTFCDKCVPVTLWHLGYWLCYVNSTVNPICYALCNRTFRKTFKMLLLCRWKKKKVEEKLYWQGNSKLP
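System: CHO-K1 hM5 cells. Reagent: acetylcholine, EC20 level. Compound dosing: single dose, 3 µM nominal final test concentration. Timing: Post-acetylcholine fluorescence recording 140 s. Detection: Fluo-8 calcium fluorescence. Read-out: % activation, ACh-normalized. Benchmarks: ACh EC20 and EC100 wells. Repeats: singlicate, one well per test compound.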
M4 ag = CHRM4 agonism in calcium assay; P08173; CHO-K1 hM4/Gqi5, Fluo-8 calcium fluorescence; vehicle 0%, full acetylcholine response 100%; activation, % at 3 µM; 360,000 compounds, 0.14% hits; AID 624127;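 active means activation above the run mean over all test wells plus 3 SD, cut at about 32% in these data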;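 further: peak over basal fluorescence ratio per well then scaled between controls; 0% = DMSO wells and 100% = acetylcholine at EC100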
M4 antag = blocks acetylcholine activation of human M4 receptor; P08173; CHO-hM4 cells, ACh EC80, Fluo-8 calcium fluorescence; inhibition, % at 3 µM; 360,000 compounds, 0.73% hits; AID 624125;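 active means inhibition above its plate's cutoff, the mean inhibition of sample wells plus 3 SD, cut at about 27% in these data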;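 further: 0% = acetylcholine EC80 with DMSO and 100% = DMSO without agonist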
CHRM5 agonist = CHRM5 agonism in calcium assay; P08912; CHO-K1 hM5 cells, Fluo-8 calcium fluorescence; 0% DMSO wells, 100% maximal acetylcholine response; activation, % at 3 µM; 360,000 compounds, 0.19% hits; AID 624037;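 active means activation above the run's mean over test compounds plus 3 SD, cut at about 23% in these data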;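 further: signal is peak over basal fluorescence ratio across the kinetic read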
M5 antag = CHRM5 antagonism in calcium assay. CHO-hM5 cells, Fluo-8 calcium fluorescence, ACh EC80. inhibition, % at 3 µM. 360,000 compounds, 0.59% hits;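 active means inhibition above a per-plate cutoff, the mean of that plate's test compounds plus 3 SD, cut at about 27% in these data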;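 further: 0% = acetylcholine EC80 with DMSO and 100% = DMSO without agonist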
M4 PAM = positive allosteric modulators of human muscarinic M4 receptor. CHO-K1 hM4/Gqi5, Fluo-8 calcium fluorescence, ACh EC20; 0% = ACh EC20, 100% = maximal ACh. activation, % at 3 µM. 360,000 compounds, 0.4% hits;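 active means activation above its plate's cutoff, the mean activation of sample wells plus 3 SD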
An asterisk follows results filed as active.

How did COC(=O)c1cn(NC(=O)c2cc(OC)c(OC)c(OC)c2)c(=O)c2ccccc12 do in these assays?
CHRM5 PAM: 24*; M4 ag: 0; M4 antag: -9; CHRM5 agonist: 9; M5 antag: -10; M4 PAM: 17

Results for Fc1c(F)c(F)c(/C=N/NC(=S)Nc2cccnc2)c(F)c1F ?
CHRM5 PAM: 7; M4 ag: 3; M4 antag: -9; CHRM5 agonist: -2; M5 antag: -6; M4 PAM: 19*

Results for NC(=O)CC(NC(=O)Cc1cccc2ccccc12)c1ccc(NCc2ccc(F)c(F)c2)c([N+](=O)[O-])c1 (stereo unspecified) ?
CHRM5 PAM: 2; M4 ag: 2; M4 antag: -26; CHRM5 agonist: -3; M5 antag: 3; M4 PAM: 24*

Results for Cc1ccc(NC(=O)CN(C)C(=O)COc2cccc3ccc(C)nc23)cc1 ?
CHRM5 PAM: -1; M4 ag: 1; M4 antag: -3; CHRM5 agonist: -5; M5 antag: 11; M4 PAM: 1

Results for Cc1cc(=O)[nH]c(SCC(=O)Nc2c(C)n(C)n(-c3ccccc3)c2=O)n1 ?
CHRM5 PAM: -1; M4 ag: 0; M4 antag: -1; CHRM5 agonist: 2; M5 antag: 6; M4 PAM: -3

How did NC(=O)CC[C@H](NC(=O)[C@H](Cc1ccccc1)n1c(=O)[nH]c2ccccc2c1=O)C(=O)N1CCC[C@H]1C(=O)O do in these assays?
CHRM5 PAM: 5; M4 ag: 1; M4 antag: -1; CHRM5 agonist: 2; M5 antag: 2; M4 PAM: 4

How did COc1cccc(OC)c1OCCCc1c(C)n[nH]c1C do in these assays?
CHRM5 PAM: 2; M4 ag: 1; M4 antag: 4; CHRM5 agonist: 1; M5 antag: -11; M4 PAM: 29*

How did CC1CCCN(S(=O)(=O)c2ccc(Br)s2)C1 (stereo unspecified) do in these assays?
CHRM5 PAM: 1; M4 ag: -1; M4 antag: 4; CHRM5 agonist: -6; M5 antag: -5; M4 PAM: -1

How did Cc1ccc(C(=O)OC(C)C(=O)N(C)C2CCCCC2)cc1S(=O)(=O)N1CCCCC1 (stereo unspecified) do in these assays?
CHRM5 PAM: -7; M4 ag: 4; M4 antag: 8; CHRM5 agonist: -2; M5 antag: 7; M4 PAM: -3

What do the screens show for `O=S(=O)(Nc1nc2ccccc2[nH]1)c1ccccc1`?
CHRM5 PAM: -18; M4 ag: 0; M4 antag: 19; CHRM5 agonist: -7; M5 antag: 8; M4 PAM: -20

What do the screens show for `COc1cccc(/C=N/NC(=O)C(=O)N2CCCCCC2)c1OC`?
CHRM5 PAM: 8; M4 ag: 1; M4 antag: -13; CHRM5 agonist: -2; M5 antag: -8; M4 PAM: 2

What do the screens show for `CC(=O)Nc1cccc(/C(C)=N/Nc2ccc(S(=O)(=O)Nc3ccccc3C(=O)O)cc2[N+](=O)[O-])c1`?
CHRM5 PAM: -3; M4 ag: -2; M4 antag: -13; CHRM5 agonist: 2; M5 antag: 9; M4 PAM: 20*

What do the screens show for `COc1ccc(OC)c(S(=O)(=O)N2CCCC(C(=O)NCc3ccco3)C2)c1` (stereo unspecified)?
CHRM5 PAM: 0; M4 ag: 0; M4 antag: 4; CHRM5 agonist: -2; M5 antag: 7; M4 PAM: -3

What do the screens show for `Cc1nc2sccn2c(=O)c1S(=O)(=O)Nc1ccc(N2CCN(S(C)(=O)=O)CC2)cc1`?
CHRM5 PAM: -15; M4 ag: 19; M4 antag: 18; CHRM5 agonist: -1; M5 antag: 34*; M4 PAM: -16

What do the screens show for `CC(C)(C)OC(=O)N[C@@H](Cc1ccccc1)c1nnc(SCC(N)=O)o1`?
CHRM5 PAM: -1; M4 ag: 0; M4 antag: -7; CHRM5 agonist: 2; M5 antag: 2; M4 PAM: -12
